In PMC8792325 (Bioorganic & medicinal chemistry letters, 2021):
pIC50: −log10 of the molar value.

How the values were obtained:
[1] = test system: HBV replication in HepDES19 cells; experiment: Mapping of the HBV replication step inhibited, in HepDES19 cells; assay type: cell-based, Hepatitis B virus; conditions: HepDES19, 6 days, ETV 1 μM, Bay 41–4109 2 μM; for encapsidated pgRNA / capsids: ENAN-34017 5 μM, 61 5 μM; for encapsidated pgRNA: Northern blot; for capsids: particle gel assay; for intracellular core protein level: Western blot
Summary of the method: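 HepDES19 cells were kept with tetracycline to block pgRNA transcription (negative control) or without it to induce pgRNA and HBV DNA replication. From 24 h after tet removal, cells got DMSO, test compound (5 μM) or a type II CpAM reference (5 μM) for 6 days. Intracellular core protein was detected by Western blot with an antibody to Cp C-terminal 14 residues; β-actin was the loading control.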

[2] = Metabolic stability in mouse liver microsomes; assay type: in vitro ADME; conditions: Half-life T1/2, mouse liver microsomes
HBV replication [3] = conditions: immortalized mouse hepatocyte line AML12HBV10; cited from earlier work
HBV replication [4] = conditions: human hepatoma cell line HepDES19; cited from earlier work
HBV replication [5] = experiment: Anti-HBV activity, dot blot hybridization assay in AML12HBV10 cells; assay type: cell-based, Hepatitis B virus
[6] = test system: CYP enzymes (one unnamed isoform of a panel of 9); experiment: in vitro; assay type: in vitro ADME
CYP enzymes = experiment: in vitro; assay type: in vitro ADME; conditions: human, 10 μM
[7] = Mouse PK study, IV and PO; parameters: species or system mice; conditions: in vivo, 3 mg/kg

Structure (SMILES): C=C1[C@H](CO)[C@@H](O)C[C@@H]1n1cnc2c(=O)[nH]c(N)nc21.O [Entecavir]
- encapsidated pgRNA [1]: accumulation of encapsidated pgRNA
- capsids [1]: did not alter
- intracellular core protein level [1]: did not alter

Structure (SMILES): O=C(Nc1ccc(F)c(Cl)c1)c1cccc2c1OCCO2 [Compound 10]
- half-life [2]: < 10 min
- EC50 in AML12HBV10 (HBV replication [3]): sub-micromolar
- EC50 in HepDES19 (HBV replication [4]): sub-micromolar

Structure (SMILES): O=C(Nc1ccc(N2CCOCC2)c(Cl)c1)c1cccc2c1OCCO2 [Compound 17]
- anti-HBV activity (in words) (HBV replication [5]): loss of anti-HBV activity

Structure (SMILES): O=C1CCN(C(=O)Nc2ccc(F)c(Cl)c2)C2CCCCC12 (stereo not drawn) [Compound 61, cis-N-(3-chloro-4-fluorophenyl)-4-oxooctahydroquinoline-1(2H)-carboxamide]
- pIC50 [6]: > 5.00
- CYP (#/9 of isoforms, > 50% of inhibition at 10 μM) (CYP enzymes): 1
- clearance [7]: 25.5 mL/min/kg
- encapsidated pgRNA [1]: reduced the amounts of encapsidated pgRNA
- capsids [1]: induced the accumulation of capsids with faster electrophoresis mobility

Structure (SMILES): O=C(Nc1ccc(O)c(Cl)c1)c1cccc2c1OCCO2 [Compound 20]
- anti-HBV activity (in words) (HBV replication [5]): not active

Structure (SMILES): O=C(Nc1cc(F)c(F)c(F)c1)c1cccc2c1OCCO2 [Compound 29]
- anti-HBV activity (in words) (HBV replication [5]): submicromolar

Structure (SMILES): O=C1CCN(C(=O)Nc2cccc(Cl)c2)[C@@H]2CCCC[C@H]12 [Compound 74]
- anti-HBV activity (in words) (HBV replication [5]): submicromolar

Structure (SMILES): COC(=O)C1=C(C)NC(c2ncc(F)cc2F)=N[C@H]1c1ccc(F)cc1Cl [Bay 41–4109]
- encapsidated pgRNA [1]: prevented
- capsids [1]: completely abolished capsid formation
- intracellular core protein level [1]: induced the degradation of core protein

Structure (SMILES): O=C(Nc1ccc(F)c(Cl)c1)c1cccc2nccnc12 [Compound 34]
- activity loss compared to 10 (HBV replication [5]): > 10 fold

Structure (SMILES): C[C@@H](NS(=O)(=O)c1ccc(F)c(C(=O)Nc2ccc(F)c(F)c2)c1)C1CC1 [ENAN-34017]
- encapsidated pgRNA [1]: reduced the amounts of encapsidated pgRNA
- capsids [1]: induced the accumulation of capsids with faster electrophoresis mobility

Structure (SMILES): Cc1cc(NC(=O)N2CCC(=O)[C@H]3CCCC[C@H]32)ccc1F [Compound 70]
- anti-HBV activity (in words) (HBV replication [5]): submicromolar

Structure (SMILES): O=C(NC1CC(F)(F)C1)c1cccc2c1OCCO2 [Compound 21]
- anti-HBV activity (in words) (HBV replication [5]): lost activity

Structure (SMILES): O=C(Nc1ccc(F)c(Cl)c1)c1cccc2c1OC(F)(F)O2 [Compound 37]
- potency increase compared to 10 (HBV replication [5]): 2 fold

Structure (SMILES): O=C1CCN(C(=O)Nc2ccc(F)c(C(F)F)c2)[C@@H]2CCCC[C@H]12 [Compound 71]
- anti-HBV activity (in words) (HBV replication [5]): submicromolar

Structure (SMILES): O=C(Nc1ccc(F)c(Cl)c1)c1cccc2c1OCCC2 [Compound 33]
- activity loss compared to 10 (HBV replication [5]): about 4 fold
